Experimental data from ChEMBL document CHEMBL2021766, “Antiplasmodial activity of novel keto-enamine chalcone-chloroquine based hybrid pharmacophores” (Bioorg Med Chem, 2012).
Values after ≈ are worked out from the molar mass of the structure shown.

Legend:
Plasmodium yoelii [1] = test: Inhibition of beta-hematin formation in Plasmodium yoelii infected Swiss mouse plasma using hemin as substrate after 16 hrs by spectrophotometry; assay type: functional
Procedure, shortened: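 Plasma taken by cardiac puncture into 2.0% citrate from male Swiss mice (15–20 g) infected with 1 × 10^5 P. yoelii RBCs, at about 50% parasitemia. Mix: 100 mM sodium acetate pH 5.1, 50 µL plasma, 100 µM hemin, compound, in triplicate, 37 °C for 16 h with shaking. Pellet washed in Tris–HCl pH 7.4 with 2.5% SDS. IC50 = 50% inhibition; three experiments in triplicate.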

[2] = Selectivity index, ratio of CC50 for monkey Vero cells to IC50 for chloroquine-sensitive ring stage Plasmodium falciparum 3D7; assay type: functional
Procedure, shortened: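 Vero cells exposed to dilutions of test agents for 72 h; MTT read-out (modified Mosmann method); CC50 by non-linear regression. Ratio taken against the 3D7 IC50 from SYBR Green-I assay.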

Plasmodium falciparum = test: Antimalarial activity against chloroquine-sensitive ring stage Plasmodium falciparum 3D7 after 72 hrs by SYBR Green-I assay; assay type: functional, organism-based; settings: 3D7, 72 h
Procedure, shortened: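 Asynchronous P. falciparum 3D7 culture (over 80% ring stages), 1.0% parasitized cell suspension at 0.8% parasitaemia, incubated with twofold serial dilutions at 37 °C, 5% CO2/air, 72 h. Lysis buffer with 1× SYBR Green-I added, 1 h at 37 °C. Fluorescence read at 485/530 nm excitation/emission. IC50 from triplicate experiments.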

Plasmodium yoelii [3] = test: Antimalarial activity against chloroquine-resistant Plasmodium yoelii N-67 infected Swiss mouse assessed as mean survival time at 100 mg/kg/day, po qd for 4 days; assay type: functional
Procedure, shortened: (§1)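 Swiss mice infected with P. yoelii N-67 (1 × 10⁵ parasitized RBC, day 0). Test agents were given as aqueous suspensions with a few drops of Tween 80, orally at 100 mg/kg/day, once daily on days 0–3, to groups of five. Parasitaemia was read from thin blood smears on days 4 and 6. Percent suppression was calculated from group means versus untreated controls. Survival and cure were followed to day 30.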

Plasmodium yoelii [4] = test: Antimalarial activity against chloroquine-resistant Plasmodium yoelii N-67 infected Swiss mouse assessed as suppression of parasitemia at 100 mg/kg/day, po qd for 4 days measured on day 4; assay type: functional; settings: N-67, 96 h; procedure, shortened: as §1
Plasmodium yoelii [5] = test: Antimalarial activity against chloroquine-resistant Plasmodium yoelii N-67 infected Swiss mouse assessed as suppression of parasitemia at 100 mg/kg/day, po qd for 4 days measured on day 6; assay type: functional; procedure, shortened: as §1
Plasmodium yoelii [6] = test: Antimalarial activity against chloroquine-resistant Plasmodium yoelii N-67 infected Swiss mouse assessed as suppression of parasitemia at 10 mg/kg/day, po qd for 4 days measured on day 4; assay type: functional; settings: N-67, 96 h
Plasmodium yoelii [7] = test: Antimalarial activity against chloroquine-resistant Plasmodium yoelii N-67 infected Swiss mouse assessed as suppression of parasitemia at 20 mg/kg/day, po qd for 4 days measured on day 4; assay type: functional; settings: N-67, 96 h
Plasmodium yoelii [8] = test: Antimalarial activity against chloroquine-resistant Plasmodium yoelii N-67 infected Swiss mouse assessed as suppression of parasitemia at 20 mg/kg/day, po qd for 4 days measured on day 6; assay type: functional
Plasmodium yoelii [9] = test: Antimalarial activity against chloroquine-resistant Plasmodium yoelii N-67 infected Swiss mouse assessed as mean survival time at 10 mg/kg/day, po qd for 4 days; assay type: functional
Plasmodium yoelii [10] = test: Antimalarial activity against chloroquine-resistant Plasmodium yoelii N-67 infected Swiss mouse assessed as suppression of parasitemia at 10 mg/kg/day, po qd for 4 days measured on day 6; assay type: functional
Plasmodium yoelii [11] = test: Antimalarial activity against chloroquine-resistant Plasmodium yoelii N-67 infected Swiss mouse assessed as mean survival time at 20 mg/kg/day, po qd for 4 days; assay type: functional

Compound | IC50 (Plasmodium yoelii [1]) [µg/mL] | Ratio CC50/IC50 [2] | IC50 (Plasmodium falciparum) [µg/mL] | MST (Plasmodium yoelii [3]) [days] | inhibition in vivo at 100 mg/kg/day (Plasmodium yoelii [4]) [%] | inhibition in vivo at 100 mg/kg/day (Plasmodium yoelii [5]) [%] | also measured
CCC(C)C1=CC(/C=C/C(=O)c2ccco2)=CC(=C\Nc2ccc(Nc3ccnc4cc(Cl)ccc34)cc2)/C1=O (stereo not given) | 3.21 (≈ 5.84 µM) | 678.11 | 0.08 (≈ 0.145 µM) | – | – | – | –
CCC(C)C1=CC(/C=C/C(=O)c2ccco2)=CC(=C\NCCNc2ccnc3cc(Cl)ccc23)/C1=O (stereo not given) | 2.89 (≈ 5.76 µM) | 1138.22 | 0.00709 (≈ 0.0141 µM) | 17.6 | 99.5 | 85.8 | –
CCC(C)C1=CC(/C=C/C(=O)c2cccs2)=CC(=C\NCCNc2ccnc3cc(Cl)ccc23)/C1=O (stereo not given) | 2.62 (≈ 5.06 µM) | 1373.63 | 0.0091 (≈ 0.0176 µM) | 18.2 | 99.4 | 86.7 | –
CC(C)(C)C1=CC(/C=C/C(=O)c2ccc(F)cc2)=CC(=C\NCCNc2ccnc3cc(Cl)ccc23)/C1=O | 13.8 (≈ 26 µM) | 1499.3 | 0.00719 (≈ 0.0136 µM) | 18.4 | 99.9 | 97 | –
CC(C)(C)C1=CC(/C=C/C(=O)c2ccc(Cl)cc2)=CC(=C\NCCNc2ccnc3cc(Cl)ccc23)/C1=O | 8.06 (≈ 14.7 µM) | 868.3 | 0.0282 (≈ 0.0515 µM) | – | – | – | –
CC(C)(C)C1=CC(/C=C/C(=O)c2ccc(Br)cc2)=CC(=C\NCCNc2ccnc3cc(Cl)ccc23)/C1=O | 21.9 (≈ 37.1 µM) | 1883.62 | 0.00464 (≈ 0.00785 µM) | 17.6 | 99.9 | 96.7 | –
CC1=CC(/C=C/C(=O)c2ccc(O)cc2)=CC(=C\NCCCNc2ccnc3cc(Cl)ccc23)/C1=O | 3.48 (≈ 6.96 µM) | 505.98 | 0.0351 (≈ 0.0702 µM) | – | – | – | –
COc1ccc(C(=O)/C=C/C2=CC(=C\NCCCNc3ccnc4cc(Cl)ccc34)/C(=O)C(C)=C2)cc1 | 5.34 (≈ 10.4 µM) | 295.66 | 0.0388 (≈ 0.0754 µM) | – | – | – | –
CC1=CC(/C=C/C(=O)c2ccc(Cl)cc2)=CC(=C\NCCCNc2ccnc3cc(Cl)ccc23)/C1=O | 2.9 (≈ 5.59 µM) | 513.99 | 0.0429 (≈ 0.0827 µM) | – | – | – | –
CCC(C)C1=CC(/C=C/C(=O)c2ccc(O)cc2)=CC(=C\NCCCNc2ccnc3cc(Cl)ccc23)/C1=O (stereo not given) | 2.93 (≈ 5.41 µM) | 486.57 | 0.0424 (≈ 0.0783 µM) | – | – | – | –
CCC(C)C1=CC(/C=C/C(=O)c2ccc(OC)cc2)=CC(=C\NCCCNc2ccnc3cc(Cl)ccc23)/C1=O (stereo not given) | 6.59 (≈ 11.9 µM) | 549.12 | 0.0418 (≈ 0.0752 µM) | – | – | – | –
CCC(C)C1=CC(/C=C/C(=O)c2ccc(Cl)cc2)=CC(=C\NCCCNc2ccnc3cc(Cl)ccc23)/C1=O (stereo not given) | 6.08 (≈ 10.8 µM) | 491.77 | 0.0419 (≈ 0.0748 µM) | – | – | – | –
COc1ccc(C(=O)/C=C/C2=CC(=C\Nc3ccc(Nc4ccnc5cc(Cl)ccc45)cc3)/C(=O)C(C)=C2)cc1 | 4.35 (≈ 7.94 µM) | 315.33 | 0.201 (≈ 0.366 µM) | – | – | – | –
CC1=CC(/C=C/C(=O)c2ccc(F)cc2)=CC(=C\Nc2ccc(Nc3ccnc4cc(Cl)ccc34)cc2)/C1=O | 3.78 (≈ 7.05 µM) | 407.52 | 0.16 (≈ 0.299 µM) | – | – | – | –
CC(C)(C)C1=CC(/C=C/C(=O)c2ccc(Cl)cc2)=CC(=C\Nc2ccc(Nc3ccnc4cc(Cl)ccc34)cc2)/C1=O | 7.88 (≈ 13.3 µM) | 196.7 | 0.38 (≈ 0.639 µM) | – | – | – | –
CC(C)(C)C1=CC(/C=C/C(=O)c2ccc(Br)cc2)=CC(=C\Nc2ccc(Nc3ccnc4cc(Cl)ccc34)cc2)/C1=O | 13.9 (≈ 21.8 µM) | – | > 0.1 | – | – | – | –
CC1=CC(/C=C/C(=O)c2ccc(C)cc2)=CC(=C\NCCNc2ccnc3cc(Cl)ccc23)/C1=O | 2.91 (≈ 6.01 µM) | 1034.23 | 0.00975 (≈ 0.0201 µM) | 17.6 | 99.8 | 88.7 | –
CC1=CC(/C=C/C(=O)c2ccc(O)cc2)=CC(=C\NCCNc2ccnc3cc(Cl)ccc23)/C1=O | 2.89 (≈ 5.95 µM) | 27548.21 | 0.00363 (≈ 0.00747 µM) | – | – | – | –
COc1ccc(C(=O)/C=C/C2=CC(=C\NCCNc3ccnc4cc(Cl)ccc34)/C(=O)C(C)=C2)cc1 | 3.01 (≈ 6.02 µM) | 1137.97 | 0.0167 (≈ 0.0333 µM) | – | – | – | –
CC1=CC(/C=C/C(=O)c2ccc(F)cc2)=CC(=C\NCCNc2ccnc3cc(Cl)ccc23)/C1=O | 2.91 (≈ 5.96 µM) | 1034.23 | 0.0109 (≈ 0.0222 µM) | 15.6 | 99.5 | 83.5 | –
CC1=CC(/C=C/C(=O)c2ccc(Cl)cc2)=CC(=C\NCCNc2ccnc3cc(Cl)ccc23)/C1=O | 2.99 (≈ 5.93 µM) | 3755.43 | 0.0222 (≈ 0.044 µM) | – | – | – | –
CC1=CC(/C=C/C(=O)c2ccc(Br)cc2)=CC(=C\NCCNc2ccnc3cc(Cl)ccc23)/C1=O | 7.6 (≈ 13.8 µM) | 1114.59 | 0.0188 (≈ 0.0343 µM) | 18 | 99.7 | 80.6 | –
COc1cc(C(=O)/C=C/C2=CC(=C\NCCNc3ccnc4cc(Cl)ccc34)/C(=O)C(C)=C2)cc(OC)c1OC | 9.61 (≈ 17.2 µM) | 1392.22 | 0.0107 (≈ 0.0191 µM) | 17 | 99.8 | 82.1 | –
CC1=CC(/C=C/C(=O)c2cccs2)=CC(=C\NCCNc2ccnc3cc(Cl)ccc23)/C1=O | 3.1 (≈ 6.51 µM) | 1414.59 | 0.00975 (≈ 0.0205 µM) | 16.2 | 99.8 | 82.3 | –
CCC(C)C1=CC(/C=C/C(=O)c2ccccc2)=CC(=C\NCCNc2ccnc3cc(Cl)ccc23)/C1=O (stereo not given) | 3.15 (≈ 6.15 µM) | 498.54 | 0.0136 (≈ 0.0266 µM) | 14.6 | 99.6 | 83.2 | –
CCC(C)C1=CC(/C=C/C(=O)c2ccc(O)cc2)=CC(=C\NCCNc2ccnc3cc(Cl)ccc23)/C1=O (stereo not given) | 2.71 (≈ 5.13 µM) | 1071.27 | 0.022 (≈ 0.0417 µM) | – | – | – | –
CCC(C)C1=CC(/C=C/C(=O)c2ccc(OC)cc2)=CC(=C\NCCNc2ccnc3cc(Cl)ccc23)/C1=O (stereo not given) | 12.6 (≈ 23.2 µM) | 1058.05 | 0.0183 (≈ 0.0337 µM) | – | – | – | –
CCC(C)C1=CC(/C=C/C(=O)c2ccc(Cl)cc2)=CC(=C\NCCNc2ccnc3cc(Cl)ccc23)/C1=O (stereo not given) | 11.2 (≈ 20.5 µM) | 1014.51 | 0.0179 (≈ 0.0328 µM) | – | – | – | –
CCN(CC)CCCC(C)Nc1ccnc2cc(Cl)ccc12 (stereo not given) [CHLOROQUINE] | 3.65 (≈ 11.4 µM) | – | – | – | – | – | inhibition in vivo at 10 mg/kg/day (Plasmodium yoelii [6]): 99%; inhibition in vivo at 20 mg/kg/day (Plasmodium yoelii [7]): 99%; inhibition in vivo at 20 mg/kg/day (Plasmodium yoelii [8]): 93.9%; MST (Plasmodium yoelii [9]): 13.6 days; inhibition in vivo at 10 mg/kg/day (Plasmodium yoelii [10]): 93.6%; MST (Plasmodium yoelii [11]): >28 days
